Compound activity from PubChem.
A selection: hits, their analogues and other compounds. The true share with any hit is near 1.6%.
NR2E3 ag-1: inhibitors of NR2E3-RetCOR corepressor binding, primary screen, NR2E3 agonist project, biochemical, TR-FRET, GST-NR2E3, biotin-RetCOR; Photoreceptor-specific nuclear receptor (Homo sapiens), Q9Y5X4; 1536-well; inhibition of corepressor binding, % at 4.78 µM; actives 0.12% (n = 320,000); AID 2300, 2010;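 active = percent inhibition above the cutoff of mean plus 3 SD of all tested compounds, set per screening campaign, cut at about 20% in these data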;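 note: 0% = DMSO wells and 100% = biotin wells as full block of FRET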
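system = GST-tagged NR2E3 plus biotinylated RetCOR corepressor | input = 1.35 nM GST-NR2E3 | also added = 7 nM biotin-RetCOR | schedule = 5 h incubation at 4 °C | measured by = TR-FRET with europium anti-GST and streptavidin-D2, 340 nm excitation | read-out = percent loss of FRET ratio relative to control wells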
NR2E3 ag-2: NR2E3 agonists in two-hybrid cells, primary screen, cell-based, luminescence, CHO-S, Gal4-NCOR/VP16-NR2E3. inhibition of corepressor binding, % at 3.98 µM. actives 0.35% (n = 360,000). Photoreceptor-specific nuclear receptor (Homo sapiens), Q9Y5X4. AID 602229, 2012. luciferase;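 active = inhibition above the mean of all tested compounds plus 3 SD, cut at about 70% in these data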;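 note: 0% = DMSO with NR2E3 transfected cells and 100% = cells lacking NR2E3 construct; higher means lower luciferase signal from less NR2E3 corepressor binding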
PG9 binder: binders of HIV-1 gp120 antibody PG9, primary screen, biochemical, TR-FRET | actives 0.43% (n = 360,000) | inhibition, % at 6.7 µM | HIV-1 gp120 / PG9 antibody interaction | TR-FRET gp120-PG9 antibody binding; in the data active = inhibition above about 8.5%
NR1D1 modulator: modulators of Rev-erb alpha DNA binding, primary screen, biochemical, FITC-DNA, fluorescence polarization, uHTS; Nuclear receptor subfamily 1 group D member 1 (Homo sapiens), P20393; activity, % at 10 µM; Rev-erbα–FITC-DNA binding, 90 min; actives 0.79% (n = 370,000);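 active = activity above about 14%, limit read from the data; passing the limit was not always enough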;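 note: 0% = DMSO wells with 35 nM protein and 100% = DMSO wells with 750 nM protein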
VLA-4 inh: inhibition in human VLA-4 binding assay, primary screen, VLA-4 allosteric modulator project, MLPCN library, flow cytometry, VLA-4 expressing cells; Integrin alpha-4 (Homo sapiens), P13612; ligand binding flow cytometry; inhibition, % (about 7 µM as worked out from the volumes in the protocol); actives 0.2% (n = 330,000); AID 2557, 2010; in the data active = inhibition above about 50%
PG9 binder conf: binders of anti-gp120 antibody PG9, confirmation, biochemical, TR-FRET; shares compounds with PG9 binder; TR-FRET PG9 antibody binding; inhibition, % at 6.7 µM; actives 90% (n = 1,500); AID 651571, 2012; in the data active = inhibition above about 9%
PGV04 Ab binding: binders of control antibody PGV04, counter-screen for PG9 antibody binder project, biochemical, TR-FRET, distinct HIV envelope site | shares compounds with PG9 binder | TR-FRET PGV04 antibody-gp120 binding | inhibition, % at 6.7 µM | actives 95% (n = 1,500) | AID 651604, 2012; in the data active = inhibition above about 9.5%
NR1D1 mod conf: modulators of Rev-erb alpha DNA binding, confirmation, biochemical, FITC-DNA, fluorescence polarization, single point | 90 min | shares compounds with NR1D1 modulator | activation, % at 25 µM | actives 61% (n = 3,000);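 active = activation at or above a set limit, or at least 3 SD above the negative control mean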;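 note: 0% = 35 nM protein with DMSO and 100% = 750 nM protein high control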
RORg DNA counter: modulation of RORgamma DNA binding, dose response, counter-screen for Rev-erb alpha modulator project, biochemical, fluorescence polarization, FITC-DNA. shares compounds with NR1D1 modulator. purified RORgamma protein-FITC-DNA binding. IC50, µM. actives 8% (n = 910). AID 1259320, 2017;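 active = Compounds whose fitted half-maximal concentration for disrupting protein-DNA binding is below 10 micromolar; the record names Rev-erb in its text, so the target is in doubt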
Numbers without * were called inactive.

Results for Nc1ccc(N(CCO)CCO)cc1 ?
NR2E3 ag-1: 1; NR2E3 ag-2: -10; PG9 binder: -15; NR1D1 modulator: -9; VLA-4 inh: -35

What do the screens show for `CCc1ccc(NC(=O)CSc2nc3ncc(Br)cc3[nH]2)cc1`?
NR2E3 ag-1: 3; NR2E3 ag-2: -41; PG9 binder: 11*; NR1D1 modulator: 59*; VLA-4 inh: 2; PG9 binder conf: 27*; PGV04 Ab binding: 38*; NR1D1 mod conf: 52*; RORg DNA counter: inactive

What do the screens show for `Cc1cc(NC(=O)c2ccc3c(c2)C(=O)N(CCC(C)C)C3=O)no1`?
NR2E3 ag-1: -1; NR2E3 ag-2: -22; PG9 binder: 12*; NR1D1 modulator: -2; VLA-4 inh: 4; PG9 binder conf: 7; PGV04 Ab binding: 8

How did OC(COc1cccc2ccccc12)CN1CCN(c2ccc(Cl)cc2)CC1 (stereo not drawn) do in these assays?
NR2E3 ag-1: -1; NR2E3 ag-2: 23; PG9 binder: 18*; NR1D1 modulator: 10; VLA-4 inh: -10; PG9 binder conf: 27*; PGV04 Ab binding: 31*

What do the screens show for `Cc1ccc(CSc2nnc(-c3n[nH]c4c3CCC4)n2N)cc1`?
NR1D1 modulator: 1

Results for CC(C)CCCC(C)N (stereo not drawn) ?
NR1D1 modulator: -1

What do the screens show for `COc1ccc(COC[C@H](C)N2C[C@@H](C)[C@H](CN(C)S(=O)(=O)c3ccc(F)cc3)OCCCC[C@H](C)Oc3ccc(NC(=O)Nc4ccccc4)cc3C2=O)cc1`?
NR1D1 modulator: -3

How did CC1CCN(C(=O)Cn2cnc3c(cnn3C(C)(C)C)c2=O)CC1 do in these assays?
NR2E3 ag-1: -3; NR2E3 ag-2: -88; PG9 binder: 11*; NR1D1 modulator: -1; VLA-4 inh: -3; PG9 binder conf: 8; PGV04 Ab binding: 10*

How did CCOc1cc(/C=C/c2cc(C(F)(F)F)[nH]c(=O)n2)ccc1O do in these assays?
NR2E3 ag-1: 2; NR2E3 ag-2: 16; PG9 binder: -9; NR1D1 modulator: -2; VLA-4 inh: -28

What do the screens show for `O=S(=O)(Nc1ccccc1O)c1ccc(-c2ccccc2)cc1`?
NR2E3 ag-1: 3; NR2E3 ag-2: 0; PG9 binder: 1; NR1D1 modulator: -2; VLA-4 inh: -8

Results for CC(=O)c1cccc(NC(=O)c2cc(-c3cccs3)on2)c1 ?
NR2E3 ag-1: -1; NR2E3 ag-2: 0; PG9 binder: 24*; NR1D1 modulator: 33*; VLA-4 inh: 9; PG9 binder conf: 29*; PGV04 Ab binding: 47*; NR1D1 mod conf: 11

What do the screens show for `CC(C)CC(O)(CC(C)C)c1cn(C(=O)N(c2ccccc2)c2ccccc2)nn1`?
NR1D1 modulator: 0

Results for Cc1ccc(-c2nc3ncccc3o2)cc1NC(=O)CC(C)C ?
NR2E3 ag-1: -1; NR2E3 ag-2: -8; PG9 binder: -1; NR1D1 modulator: 6; VLA-4 inh: 5

What do the screens show for `Cc1onc(-c2ccccc2)c1C(=O)Nc1nc(-c2cc(F)ccc2F)cs1`?
NR2E3 ag-1: 0; NR2E3 ag-2: -71; PG9 binder: 52*; NR1D1 modulator: 55*; VLA-4 inh: 44; PG9 binder conf: 50*; PGV04 Ab binding: 65*; NR1D1 mod conf: 65*; RORg DNA counter: >40

What do the screens show for `O=C(OCc1cn(Cc2c(F)cccc2F)nn1)N1CCCC1`?
NR1D1 modulator: 3

What do the screens show for `COc1cccc(C2C(C(=O)c3cc4ccccc4o3)=C(O)C(=O)N2CCN2CCOCC2)c1` (stereo not drawn)?
NR2E3 ag-1: 12; NR2E3 ag-2: -12; PG9 binder: 15*; NR1D1 modulator: -2; VLA-4 inh: -7; PG9 binder conf: 31*; PGV04 Ab binding: 54*

How did CC(=O)NCCNc1nc2c(-c3cccc(C(F)(F)F)c3)nnn2c2ccccc12 do in these assays?
NR2E3 ag-1: 2; NR2E3 ag-2: -18; PG9 binder: 25*; NR1D1 modulator: 69*; VLA-4 inh: -1; PG9 binder conf: 15*; PGV04 Ab binding: 57*; NR1D1 mod conf: 3

Results for C/C(CC(=O)Nc1cccc2c1CCCC2)=N\NC(=O)c1ccccc1N ?
NR2E3 ag-1: 2; NR2E3 ag-2: -51; PG9 binder: -2; NR1D1 modulator: -1; VLA-4 inh: -1

What do the screens show for `O=C(O)c1cccc2c1C(=O)c1ccc(-c3ccc(F)cc3F)cc1S2(=O)=O`?
NR2E3 ag-1: 2; NR2E3 ag-2: 0; PG9 binder: 0; NR1D1 modulator: -4; VLA-4 inh: 21

Results for O=C(COC(=O)c1cccnc1SCC(=O)NCc1ccccc1)NCc1ccccc1 ?
NR2E3 ag-1: 15; NR2E3 ag-2: -25; PG9 binder: 32*; NR1D1 modulator: 53*; VLA-4 inh: 13; PG9 binder conf: 37*; PGV04 Ab binding: 53*; NR1D1 mod conf: 52*; RORg DNA counter: >40

How did Cc1ccc(CNC(=O)CS(=O)(=O)Cc2nc(-c3ccc(C)cc3)oc2C)cc1 do in these assays?
NR2E3 ag-1: 1; NR2E3 ag-2: 3; PG9 binder: 28*; NR1D1 modulator: 28*; VLA-4 inh: 3; PG9 binder conf: 20*; PGV04 Ab binding: 53*; NR1D1 mod conf: 12

How did COc1cccc(CNC(=O)C2C3C=CC4(CN(Cc5ccccc5)C(=O)C24)O3)c1OC (stereo not drawn) do in these assays?
NR1D1 modulator: -2

How did CC[C@H](CCCCCCCn1ccc2ccccc21)CCC(=O)N(c1ccccc1)c1ccccc1 do in these assays?
NR1D1 modulator: -5
